In general, IC50 refers to the concentration that inhibits the measured activity by half. Read a low IC50 as inhibition by little substance.

SMILES strings stand for the structures.

This note sets out measurements from ChEMBL document CHEMBL1129288, “Design and synthesis of non-peptide Ras CAAX mimetics as potent farnesyltransferase inhibitors” (J Med Chem, 1996).

Assay [1] deals with T1, Protein farnesyltransferase (Homo sapiens, UniProt P49354+P49356). Briefly: In vitro inhibition of Farnesyltransferase. Format: protein-complex assay. The method in brief: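 Partially purified FTase from human Burkitt lymphoma (Daudi) cells, incubated with [³H]FPP and recombinant H-Ras-CVLS for 30 min at 37 °C.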
The target of assay [2] is Geranylgeranyl transferase type I (Homo sapiens, UniProt P49354+P53609). Briefly: In vitro inhibition of Geranylgeranyl transferase type I. Format: protein-complex assay. The method in brief:
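Partially purified GGTase I from human Burkitt lymphoma (Daudi) cells, incubated for 30 min at 37 °C.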

In assay [3] the target is T1, Protein farnesyltransferase. Description: Inhibition of human Burkitt lymphoma (Daudi) cell farnesyltransferase. To be noted: target entry is the homologue from another species.

Take `Cc1cccc(-c2ccc(NC[C@@H](N)CS)cc2)c1`: the IC50 is 0.71 µM in assay [1] and > 100 µM in assay [2]. For the molecule `COc1cc(NC[C@@H](N)CS)ccc1-c1cccc(C(=O)O)c1`, the IC50 in assay [1] is 0.04 µM; in assay [2] it was 43.6 µM. On to `N[C@@H](CS)CNc1ccc(-c2ccccc2C(=O)O)cc1`, for which the IC50 in assay [2] turned out to be 140 µM; in assay [3], 0.543 µM. In the case of `N[C@@H](CS)CNc1ccc(-c2cccc(C(=O)O)c2)cc1`, the IC50 in assay [1] amounted to 0.114 µM; in assay [2], 100 µM. For `COC(=O)c1cccc(-c2ccc(NC[C@@H](N)CS)cc2)c1` the same measures were 0.917 µM and > 100 µM. As for `CC[C@H](C)[C@H](NC(=O)[C@@H](NC(=O)[C@@H](N)CS)C(C)C)C(=O)N[C@@H](CCSC)C(=O)O`, the IC50 in assay [1] was 0.2 µM. That is a sub-micromolar value.

For `N[C@@H](CS)CNc1ccc(-c2ccccc2)cc1`, the IC50 in assay [1] is 1.07 µM; in assay [2], > 100 µM.

On to `N[C@@H](CS)C(=O)NCc1cccc(-c2cccc(C(=O)O)c2)c1`, for which the IC50 is 100 µM in assay [1] and > 100 µM in assay [2]. In assay [1], `CSCC[C@H](NC(=O)c1ccc(NC(=O)[C@@H](N)CS)cc1)C(=O)O` yielded an IC50 of 0.15 µM. For the molecule `N[C@@H](CS)C(=O)Nc1ccc(-c2cccc(C(=O)O)c2)cc1`, the figures for the IC50 in assay [1] and in assay [2] were 13.5 µM and 100 µM, respectively. For `N[C@@H](CS)CNCc1cccc(-c2cccc(C(=O)O)c2)c1` the same measures were 11 µM and 35 µM. Turning to `N[C@@H](CS)CNc1ccc(-c2ccc(C(=O)O)cc2)cc1`, the IC50 in assay [2] is > 100 µM.
